System: MS2 coat protein
Test: apparent Kd, MS2 coat protein; higher = weaker binding; RNA-MaP array; FMN 200 µM where present
How it was run: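 Stalled E. coli RNA polymerase transcribed the designs on Illumina sequencing-chip clusters. SNAP-549-labelled MS2 coat protein was titrated from 0.7 or 1.5 nM, doubling to 3 µM, without and then with constant ligand, in 100 mM Tris-HCl pH 7.5, 80 mM KCl, 4 mM MgCl2, BSA, DTT, yeast tRNA and Tween-20. Per-cluster binding curves were fitted to green signal normalised to red-channel RNA signal and control-cluster median Fmax. The apparent Kd is the median of the filtered fits.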

[1] = designed as: ON switch for flavin mononucleotide, no ligand
[2] = ligand present: flavin mononucleotide, designed as: ON switch for flavin mononucleotide
[3] = designed as: OFF switch for flavin mononucleotide, no ligand
[4] = ligand present: flavin mononucleotide, designed as: OFF switch for flavin mononucleotide

| Sequence | apparent Kd [1] | apparent Kd [2] | apparent Kd [3] | apparent Kd [4] |
| --- | --- | --- | --- | --- |
| AAAAGACAUGAGGAUCACCCAUGUGAAAACGUAGGAGGAUAUGUCUGGAAAACAUGCUGGACAGAAGGCCUGUGUC | 40.1 nM | 22.1 nM | – | – |
| ACCGGAGCAGGAUAUACAUGAGGAUCACCCAUGUGAGCCACACAGCUACUAUAUGCAAGUAGAAGGGCUCGGGU | – | – | 74.2 nM | 120 nM |
| UCCUUGUCCUGAGGAUAUCCGCGGUUCCCAAAAGGAGAAGGCAGGACAUGAGGAUCACCCAUGUACCCAGAACACGUGCAGAGU | – | – | 14.6 nM | 90.9 nM |
| GGAUGACAAAGUCAUCCAUAACGAACAUGAGGAUCACCCAUGUAGGAUAUGCAACUCAAAGAGUUGCAGAAGGACAUGUGCCUU | – | – | 34.6 nM | 273 nM |
| UUGUUAUAUGUAGGAUAUGCAUAUUAUUAUUAUGCAGAAGGACAUGAGGAUCACCCAUGUGUAUUGUUAUUAUAUAUUAUAUAU | – | – | 22.3 nM | 29.5 nM |
| GCAAAGCCUGACAUGAGGAUCACCCAUGUUAGAUUGUUAUGUCAGGAUAUUGUCUAGAACCUAGACAAGAAGGGAUGCUUUGCU | 337 nM | 26.4 nM | – | – |
| AACCUGCGUGGAGGAUAUGAGUGGUUGGACGCAUCAGAAGGCCAGCAGCCACAUGAGGAUCACCCAUGUACAGACACAUGUUUC | 245 nM | 95.1 nM | – | – |
| AAAAGGUUAGGAUAUGCCCGCCGGGUGGGAAGGCCGGGUGGGUAGAAGGGACAUGAGGAUCACCCAUGUAAAAA | – | – | 48.6 nM | 20 nM |
| CUGAUGUGAGGAUAUGUGAUCUGCCUUCUAUGUAGAUGAUCACAGAAGGCACAUGAGGAUCACCCAUGUAGAUC | – | – | 85.9 nM | 94.3 nM |
| AAUCGCGGUCGAAAGCGGUUGCAUGAGGAUAUCCUGAGACAUGAGGAUCACCCAUGUAGACUGCAGGAGAAGGCAUGGAAAGAA | 244 nM | 21.1 nM | – | – |
| CCCAAACUUGGGCUUGGCGGUGCAUAGGAUAUCCUUGAACAUGAGGAUCACCCAUGUACAACUGUGGAGAAGGGUGCAGGGCCU | 132 nM | 17.3 nM | – | – |
| UGCAUGUGAGGAUAUGUGUACUGUUUUUUGUUUAGAUGUACACAGAAGGCACAUGAGGAUCACCCAUGUAGUAC | – | – | 95.8 nM | 22.4 nM |
| UCGUAUACACAAGGAUAUCAAUGGUUUGUAGAUCCUACAUGAGGAUCACCCAUGUUUUUAUAUUGUGAGAAGGUGUAGUGUCUU | 620 nM | 564 nM | – | – |
| UGUAUGGACAGAGGAUAUACAGAUAGGAUCUACUAUCAAACAGUCCUGACAUGAGGAUCACCCAUGUAGAAGGCUGUCCAUACU | – | – | 22.8 nM | 105 nM |
| UAUAUGUGAGGAUAUCAGGUGUGCUAGCGUACUGGUACAUCUGAGAAGGCACAUGAGGAUCACCCAUGUUUCUU | – | – | 26.3 nM | 88 nM |
| UUCAUUAACAUGAGGAUCACCCAUGUUGGCCAGUCUCACACCAGAAGGCACGUUGAGCACAUCAGUGAGGAUAUGGGUGACAUA | 331 nM | 91 nM | – | – |
| UAAUUAAGUGUGAGGAUAUGCUGGUCCUUGGAUCAGCAGAAGGCACAUGAGGAUCACCCAUGUAAUUUAUUUAU | – | – | 85.1 nM | 328 nM |
| UAUUAACACGAAGGAUAUGGUUACAUGAGGAUCACCCAUGUAUGUAUAUUGAUCUAGAUUUUUGACCAGAAGGUCGUGAGUAAA | – | – | 23.9 nM | 38.2 nM |
| CACCGUUACAGAGGAUAUGAUACAUGAGGAUCACCCAUGUAAUAAAUGAGAAUUUCGAAUGUACCUCAGAAGGCUGGAACCGGC | – | – | 40.4 nM | 83.2 nM |
| CUACAUGAGGAUCACCCAUGUGCGCACUGGAUCAGUGCGCGCAGAAGGGCCAUGGAGAAAGCCAGGCAGGAUAUGCAAAGGGCU | 288 nM | 226 nM | – | – |
| AGCUAGUACCGAGGAUAUACAUACAUGAGGAUCACCCAUGUAUACAUGAAUUAAUGAGACUACAUGUAGAAGGCGGUACUAGCA | 69.1 nM | 16 nM | – | – |
| UGCUACGUUUCGUAGCAGCUAGGUGAGGAUAUUCAAUUUUUCACAUGAGGAUCACCCAUGUAUGUGAAGAAGGCGCCUAGAAAU | 12.8 nM | 4.8 nM | – | – |
| UCCACUGCUGAGAAGGGAUACGUCUGGUUCGCAUCAGGAUAUCGAUACAGUGCAGCAUGAGGACAUGAGGAUCACCCAUGUAUC | 11 nM | 8.98 nM | – | – |
| UUAUUAUAUGUAGGAUAUGCAUAUUAUUAUUAUGCAGAAGGACAUGAGGAUCACCCAUGUAUAUUAUUAUUAUAUAUUAUAUAU | – | – | 30.1 nM | 53.7 nM |
| AAAAGUCGGCAAGGAUAUACAACGGAUUCCCUUGUAGAAGGUGCAGGACAUGAGGAUCACCCAUGUGAUCCGGGUAUAUUGAUG | – | – | 27.8 nM | 44.8 nM |
| CGUUGGUUAGGAUAUGCCCUCCUGGUGGGAAGGCCGGGUGGGUAGAAGGGACAUGAGGAUCACCCAUGUAUGGA | – | – | 72.3 nM | 26.8 nM |
| AAUUCUUGUGAAGGAUAUACGGCGGGUCGCGCAGUAGAAGGUCACAUGAGGAUCACCCAUGUCGACAAUGCGCAGUAUCGACAA | – | – | 72 nM | 164 nM |
| CGUGUUAUCGAAGGAUAUGGAUACAUGAGGAUCACCCAUGUAUAUUUUGUGAUCAAGUUUAAGAUCCAGAAGGUCGUAUACACG | – | – | 54.9 nM | 119 nM |

| Sequence | apparent Kd [1] | apparent Kd [2] | apparent Kd [3] | apparent Kd [4] |
| --- | --- | --- | --- | --- |
| GCUGCAUAGGCAGGAUAUGCAAUAAUUCGAAUAAAAUAUAACGAAUUAACAUGAGGAUCACCCAUGUAGAAGGGCCUGUGCAGC | – | – | 5.51 nM | 4.99 nM |
| CGGCCCUAUCGAGGAUAUAAGUCUAGGACAUGAGGAUCACCCAUGUAUGUCUUAGAAGGCGAUAGGGCCAGCCUGUUACAGGCA | 29.7 nM | 6.23 nM | – | – |
| CCGAGUGGCGUACAGGAUAUGUUGCAUGGAACAUGAGGAUCACCCAUGUAUUUGCUCCCGCAUACGCAGAAGGGUGCGUCCUGGG | 142 nM | 25.4 nM | – | – |
| CAGUAUUUCGAAGGAUAUGGUUACAUGAGGAUCACCCAUGUAUUUUUUGUGAUCUUAAAAUUGAUCCAGAAGGUCGUAUAACUG | – | – | 101 nM | 232 nM |
| GGAUAGGACAGAGGAUAUACCGAUAGGAUCUACUAUCGAACAAUUCUCACAUGAGGAUCACCCAUGUAGAAGGCUGUCCUAUCG | – | – | 16.6 nM | 29.4 nM |
| ACAUGAGGAUCACCCAUGUUUUCAGGGACUUCAAUUAUUUGUAGAAGGAUGUUUACUUGUUAGUCAUAGGAUAUACAAUUAAAU | – | – | 12.2 nM | 12.9 nM |
| AGCUGUGGCCGAGGAUAUCUGACUUCAAUAACCGAAAUAUAAUCGGACAUGAGGAUCACCCAUGUAGAGAAGGCGGUCUCAGCA | – | – | 17.1 nM | 24.9 nM |
| CCACGUCACAUGAACAUGAGGAUCACCCAUGUAAAUUCUCAUGAGGAUAUGGAUCCUAAUUGGAUCCAGAAGGCAUGGACGUGG | 842 nM | 348 nM | – | – |
| UUCGUGCAGUUUUGCUGUACGCGUACAUGAGGAUCACCCAUGUAGGAUAUGGUAGGCUUUGCUUACUAGAAGGAUAGUGUGAUC | – | – | 163 nM | 33.8 nM |
| GGGAUACACCAGAAGGACAUGAGGAUCACCCAUGUAGGAUAUGGGUACGCCGACAUUGGUCUGCUCUCGGUAGACUUUCCCGAU | 203 nM | 39.6 nM | – | – |
| AGAGAUGACGAAGGAUAUGGAUACAUGAGGAUCACCCAUGUUUAUUUAGUGAUUUUGUAUGAAUACCAGAAGGUCGAAUAAAAG | – | – | 125 nM | 342 nM |
| GCGAAUAUGGGUUAGGAUAUGCGCGCAUGUACAUGAGGAUCACCCAUGUUUACGGGCGCCUUUGAGCAGAAGGAGCUAAUCAACGC | 36.5 nM | 27.6 nM | – | – |
| GGCUGCGUUGUGAAGGAUAUCCGCGUCUGGACAUGAGGAUCACCCAUGUAUGCUUGGAUCAUGCCGGAGAAGGUCACGAAUGAUU | 34.3 nM | 17 nM | – | – |
| AUCAGCUCGUCAGGAUAUACGUCACCGCGUCAGCAGUGUGGUAAGAUCACAUGAGGAUCACCCAUGUAGAAGGGACGAGCUGAU | – | – | 13.6 nM | 237 nM |
| UUAAUGUGAGGAUAUCAGGUGUGCUAGCGUACUGGUACAUCUGAGAAGGCACAUGAGGAUCACCCAUGUUCCUG | – | – | 22.1 nM | 77.6 nM |
| CAGUACUGAGGAUAUACAUGAGGAUCACCCAUGUGUUCCAGCUAGGUAACUAGCAAAAGUAGAAGGCAGUACUG | – | – | 23.6 nM | 321 nM |
| GAAUGCAGAGGAUAUACGGGACAGCAUCGAAAGAUGCUGAAACAUGAGGAUCACCCAUGUAGAAGGCUGCAGAA | – | – | 73.2 nM | 154 nM |
| ACCGUAUGAACAUGAGGAUCACCCAUGUAACCGAUAACGAAUGAGGAUAUCGAUAGCAAAGCUAUCGAGAAGGCAUGGGACGGU | 224 nM | 43.9 nM | – | – |
| AGUGUGUGGCAGGAUAUUCUAAUCGUGAGUCGGGAAGAAGGGUCUACAUGAGGAUCACCCAUGUAAGCGGUUGA | – | – | 132 nM | 144 nM |
| GUGACGAAUGUAGGAUAUGCUGAGGAAUACUCAGCAGAAGGACAUGAGGAUCACCCAUGUCAUCCUUAUAAUAAAUAUCGUCAC | – | – | 13.4 nM | 17.7 nM |
| UUAUUAUAUGUAGGAUAUGCAUAUUAUUAUUGUGCAGAAGGACAUGAGGAUCACCCAUGUAUACUAUUAUUAUAUAUUAUAUAU | – | – | 10.8 nM | 13.6 nM |
| GCGUAUAUAUGAUUUAUUUAACAGUCAGAAGGUGAGAAGACGACAUGAGGAUCACCCAUGUUAUUCAAGGAUAUGAUAAUGCGC | 24.9 nM | 11.4 nM | – | – |
| GUGCAUACGUGAGGAUAUGUAUUAGAUAGUGGUACAGAAGGCAUGUCUGAUGACAUGAGGAUCACCCAUGUUGGCACAGUGCGC | 59.7 nM | 29.6 nM | – | – |
| AUAGGCCUAGGAUAUACAUGAGGAUCACCCAUGUUAAUAUUUCAAUCAUGAUAAACGUGUAGAAGGAGGAAUAA | – | – | 25.9 nM | 28.6 nM |
| CUGUGAGGGAUCCAGAAUUACAACAUGAGGAUCACCCAUGUACAGGAUAUAGGGUUGAUAGGCGCCUAGAAGGGUAUGAUCACG | – | – | 632 nM | 584 nM |
| UUGAGGUGCAAGAAGGAUCACAUGAGGAUCACCCAUGUCAUGUGAAGUCUCGAGAUUUUAUAUGGAUAGGAUAUUGCACCGAAC | 263 nM | 41.2 nM | – | – |
| UGUUGUAUUACAGGAUAUCUAUGAUUUAUAUUUAGAGAAGGGUAUUCACAUGAGGAUCACCCAUGUAUAUACGAGGAAGUUGUG | 48.7 nM | 55.9 nM | – | – |

Reference: the EternaBench riboswitch data
